Test results: ChEMBL document CHEMBL4257584, “Sterol 14α-Demethylase Structure-Based Optimization of Drug Candidates for Human Infections with the Protozoan Trypanosomatidae” (J Med Chem, 2018)
The source made the active and inactive calls. The rule behind the calls is not given here.

Columns and labels:
[1] = Drug uptake in BALB/c mouse spleen at 25 mg/kg, po via gavage measured after 4 hrs post dose by […]; assay type: ADME, organism-based; details: read-out: Drug uptake
How it was run: (§1)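 BALB/c mice get a single oral gavage dose of 25 mg/kg; tissues are collected 4 h post-dose. About 100 mg tissue is diluted 5-fold in PBS and homogenized. Homogenate is extracted as for plasma (ketoconazole internal standard, acetonitrile extraction) and quantified by HPLC-UV at 291 nm, 0.1 μM detection limit, n=2.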

[2] = Intrinsic clearance in human liver microsomes at 1 uM preincubated for 5 mins followed by NADPH addition and measured after 45 mins by LC/MS/MS analysis; assay type: ADME, microsome; details: read-out: CLH
[3] = Lipophilicity, log P of the compound; assay type: physicochemical; details: octanol/water
[4] = Hepatic clearance in Sprague-Dawley rat liver microsomes at 1 uM preincubated for 5 mins followed by NADPH addition and measured after 45 mins by LC/MS/MS analysis; assay type: ADME, microsome
How it was run: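 Pooled liver microsomes at 0.5 mg/mL: human (mixed gender), male Sprague-Dawley rat, or male CD-1 mouse, with test compound at 1 μM, triplicate. In vitro t1/2 is scaled to CLint (45 mg microsomes/g liver; 45 g liver/kg scaling factor). CLhep uses well-stirred model with hepatic blood flow 21 (human), 70 (rat), 90 (mouse) mL/min/kg.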

[5] = Half life in CD1 mouse liver microsomes at 1 uM preincubated for 5 mins followed by NADPH addition and measured by LC/MS/MS analysis; assay type: ADME, microsome
[6] = Hepatic clearance in CD1 mouse liver microsomes at 1 uM preincubated for 5 mins followed by NADPH addition and measured after 45 mins by LC/MS/MS analysis; assay type: ADME, microsome
[7] = Drug uptake in BALB/c mouse brain at 25 mg/kg, po via gavage measured after 4 hrs post dose by […]; assay type: ADME, organism-based; details: read-out: Drug uptake; how it was run: as §1
[8] = Drug uptake in BALB/c mouse blood at 25 mg/kg, po via gavage measured after 4 hrs post dose by […]; assay type: ADME, organism-based; details: read-out: Drug uptake; how it was run: as §1
[9] = Half life in Sprague-Dawley rat liver microsomes at 1 uM preincubated for 5 mins followed by NADPH addition and measured by LC/MS/MS analysis; assay type: ADME, microsome
[10] = Hepatic clearance in human liver microsomes at 1 uM preincubated for 5 mins followed by NADPH addition and measured after 45 mins by LC/MS/MS analysis; assay type: ADME, microsome
[11] = Intrinsic clearance in Sprague-Dawley rat liver microsomes at 1 uM preincubated for 5 mins followed by NADPH addition and measured after 45 mins by LC/MS/MS analysis; assay type: ADME, microsome; details: read-out: CLH
[12] = Maximum plasma concentration in BALB/c mouse at 25 mg/kg, po via gavage by […]; assay type: ADME, organism-based; design: dose 25 mg/kg, route oral
How it was run: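 Single oral gavage dose of 25 mg/kg in BALB/c mice; blood sampled at 1, 2, 4, 6, 10, 16, 24 h. Plasma is diluted in PBS with ketoconazole internal standard, extracted with 80% acetonitrile, dried and redissolved. Analysed by reversed-phase HPLC with UV at 291/250 nm, 0.1 μM detection limit. Lifetime is time until undetectable.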

[13] = Drug uptake in BALB/c mouse liver at 25 mg/kg, po via gavage measured after 4 hrs post dose by […]; assay type: ADME, organism-based; details: read-out: Drug uptake; how it was run: as §1
Mus musculus = experiment: Drug metabolism in mouse plasma assessed as glucuronidation of the N-pyridinyl site formation at 25 mg/kg, po by HPLC analysis; assay type: ADME, organism-based; details: in vivo
[14] = Intrinsic clearance in CD1 mouse liver microsomes at 1 uM preincubated for 5 mins followed by NADPH addition and measured after 45 mins by LC/MS/MS analysis; assay type: ADME, microsome; details: read-out: CLH
[15] = Half life in human liver microsomes at 1 uM preincubated for 5 mins followed by NADPH addition and measured by LC/MS/MS analysis; assay type: ADME, microsome
[16] = Drug uptake in BALB/c mouse heart at 25 mg/kg, po via gavage measured after 4 hrs post dose by […]; assay type: ADME, organism-based; details: read-out: Drug uptake; how it was run: as §1
[17] = Drug uptake in BALB/c mouse lungs at 25 mg/kg, po via gavage measured after 4 hrs post dose by […]; assay type: ADME, organism-based, Lung; details: read-out: Drug uptake; how it was run: as §1
[18] = Drug uptake in BALB/c mouse intestine at 25 mg/kg, po via gavage measured after 2 hrs post dose by LC-MS analysis; assay type: ADME, organism-based; details: read-out: Drug uptake
[19] = target: Sterol 14-alpha demethylase (Trypanosoma cruzi (strain CL Brener)) (UniProt Q7Z1V1); experiment: Inhibition of Trypanosoma cruzi Y CYP51 expressed in Escherichia coli using [3-3H]-eburicol as substrate after 60 mins by LC-MS analysis
Sequence of Sterol 14-alpha demethylase (Trypanosoma cruzi (strain CL Brener)) (Q7Z1V1 whole entry, looked up): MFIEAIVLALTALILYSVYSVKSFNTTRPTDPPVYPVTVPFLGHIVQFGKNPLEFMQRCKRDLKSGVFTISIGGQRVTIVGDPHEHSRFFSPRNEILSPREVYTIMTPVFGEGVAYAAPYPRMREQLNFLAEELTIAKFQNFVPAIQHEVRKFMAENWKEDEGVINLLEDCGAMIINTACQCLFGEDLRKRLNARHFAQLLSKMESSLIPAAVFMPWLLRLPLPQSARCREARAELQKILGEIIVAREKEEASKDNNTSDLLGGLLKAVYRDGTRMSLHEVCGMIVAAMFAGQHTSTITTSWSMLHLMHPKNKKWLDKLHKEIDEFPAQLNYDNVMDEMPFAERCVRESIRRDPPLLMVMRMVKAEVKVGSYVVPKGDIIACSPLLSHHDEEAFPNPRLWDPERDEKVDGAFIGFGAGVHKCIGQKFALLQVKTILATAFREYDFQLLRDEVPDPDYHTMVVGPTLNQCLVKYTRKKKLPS
How it was run: (§2)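 Reconstituted reaction: 1 μM purified CYP51, 2 μM T. brucei NADPH-P450 reductase, 100 μM dilauroylphosphatidylcholine, isocitrate dehydrogenase/isocitrate regeneration, 50 mM K phosphate pH 7.2, 10% glycerol. [3-3H]sterol substrate at 50 μM final (eburicol for T. cruzi; obtusifoliol for T. brucei and L. infantum) with inhibitor at 1.1 μM final. Preincubate 60 s at 37 °C, start with 100 μM NADPH, run 60 min, EtOAc extraction. Gives % inhibition of 14α-demethylation, triplicate, mean ± SD.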

[20] = target: Putative lanosterol 14-alpha-demethylase (Leishmania infantum) (UniProt A2TEF2); experiment: Inhibition of Leishmania infantum CYP51 expressed in Escherichia coli using [3-3H]-obtusifoliol as substrate after 60 mins by LC-MS analysis; how it was run: as §2
Sequence of Putative lanosterol 14-alpha-demethylase (Leishmania infantum) (A2TEF2 1-480): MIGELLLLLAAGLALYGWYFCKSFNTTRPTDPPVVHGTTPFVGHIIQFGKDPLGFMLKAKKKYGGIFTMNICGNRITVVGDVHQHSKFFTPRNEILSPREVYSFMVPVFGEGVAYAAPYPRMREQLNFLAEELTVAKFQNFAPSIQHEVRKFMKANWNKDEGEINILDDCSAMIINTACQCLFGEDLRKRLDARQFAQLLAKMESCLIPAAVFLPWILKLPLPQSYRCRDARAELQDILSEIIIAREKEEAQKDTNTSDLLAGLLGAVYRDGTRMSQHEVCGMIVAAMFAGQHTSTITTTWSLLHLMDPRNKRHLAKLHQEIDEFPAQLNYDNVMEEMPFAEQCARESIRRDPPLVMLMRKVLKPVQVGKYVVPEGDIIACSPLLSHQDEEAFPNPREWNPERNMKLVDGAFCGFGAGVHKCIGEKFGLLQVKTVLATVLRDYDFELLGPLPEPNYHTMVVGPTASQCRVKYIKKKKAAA

[21] = Drug uptake in BALB/c mouse brain at 25 mg/kg, po via gavage measured after 4 hrs post dose by LC-MS analysis; details: in vivo
[22] = Drug uptake in BALB/c mouse blood at 25 mg/kg, po via gavage measured after 2 hrs post dose by LC-MS analysis; assay type: ADME, organism-based; details: in vivo
[23] = Drug uptake in BALB/c mouse lungs at 25 mg/kg, po via gavage measured after 2 hrs post dose by LC-MS analysis; assay type: ADME, organism-based, Lung; details: in vivo
[24] = Drug uptake in BALB/c mouse liver at 25 mg/kg, po via gavage measured after 2 hrs post dose by LC-MS analysis; assay type: ADME, organism-based; details: in vivo
[25] = Drug uptake in BALB/c mouse heart at 25 mg/kg, po via gavage measured after 2 hrs post dose by LC-MS analysis; assay type: ADME, organism-based; details: in vivo
[26] = target: Lanosterol 14-alpha-demethylase (Trypanosoma brucei brucei (strain 927/4 GUTat10.1)) (UniProt Q385E8); experiment: Inhibition of Trypanosoma brucei […] CYP51 expressed in Escherichia coli using [3-3H]-obtusifoliol as substrate after 60 mins by LC-MS analysis; how it was run: as §2
Sequence of Lanosterol 14-alpha-demethylase (Trypanosoma brucei brucei (strain 927/4 GUTat10.1)) (Q385E8 1-481): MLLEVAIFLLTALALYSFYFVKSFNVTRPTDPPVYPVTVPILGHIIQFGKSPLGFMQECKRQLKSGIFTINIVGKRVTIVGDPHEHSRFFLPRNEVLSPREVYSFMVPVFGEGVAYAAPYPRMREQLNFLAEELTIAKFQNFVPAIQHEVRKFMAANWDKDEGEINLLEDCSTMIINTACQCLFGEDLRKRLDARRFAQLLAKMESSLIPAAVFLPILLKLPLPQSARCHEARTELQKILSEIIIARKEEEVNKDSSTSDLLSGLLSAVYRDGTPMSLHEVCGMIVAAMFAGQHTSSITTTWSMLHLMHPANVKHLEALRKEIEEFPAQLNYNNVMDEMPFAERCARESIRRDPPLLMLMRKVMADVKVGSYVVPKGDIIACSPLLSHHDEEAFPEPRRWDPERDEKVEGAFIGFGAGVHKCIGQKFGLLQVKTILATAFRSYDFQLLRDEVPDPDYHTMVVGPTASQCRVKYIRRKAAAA

[27] = Drug uptake in BALB/c mouse spleen at 25 mg/kg, po via gavage measured after 2 hrs post dose by LC-MS analysis; assay type: ADME, organism-based; details: in vivo

Row | concentration at 4 h [1] [nM] | CLint scaled at 1 µM [2] [mL/min/kg] | logP [3] | CLhep predicted at 1 µM [4] [mL/min/kg] | CLhep predicted at 1 µM [6] [mL/min/kg] | concentration at 4 h [7] [nM] | concentration at 4 h [8] [nM] | CLhep predicted at 1 µM [10] [mL/min/kg] | CLint scaled at 1 µM [11] [mL/min/kg] | Cmax [12] [nM] | concentration at 4 h [13] [nM] | CLint scaled at 1 µM [14] [mL/min/kg] | concentration at 4 h [16] [nM] | concentration at 4 h [17] [nM] | SMILES | also measured
1 | < 100 | 23.5 | 5.27 | 29.9 | 47.1 | < 100 | < 100 | 11.1 | 52.3 | < 100 | 400 | 99 | 100 | 1000 | O=C(N[C@@H](Cn1ccnc1)c1ccc(-c2ccc(F)cc2)cc1Cl)c1ccc(-c2nnc(-c3ccncc3)o2)cc1 | half-life at 1 µM ([5]; CD1, mouse, liver microsomes): 55 min; half-life at 1 µM ([9]; Sprague-Dawley, liver microsomes): 54 min; Drug metabolism (Mus musculus): Metabolite_Detected; half-life at 1 µM ([15]; liver microsomes): 53 min
2 | < 100 | 11.6 | 4.39 | 31.7 | 52.6 | < 100 | < 100 | 7.46 | 58.1 | < 100 | < 100 | 127 | < 100 | < 100 | CS(=O)(=O)c1ccc(-c2ccc([C@H](Cn3ccnc3)NC(=O)c3ccc(-c4nnc(-c5ccccc5)o4)cc3)c(Cl)c2)cc1 | t1/2 ([5]; mouse, microsomes, 1 µM): 43 min; concentration at 2 h [18]: 130000 nM; inhibition [19]: inactive; inhibition [20]: inactive; t1/2 ([9]; microsomes, 1 µM): 48 min; Drug uptake [21]: Not Active; Drug uptake [22]: Not Active; Drug uptake [23]: Not Active; Drug uptake [24]: Not Active; Drug uptake [25]: Not Active; inhibition [26]: inactive; t1/2 ([15]; microsomes, 1 µM): 108 min; Drug uptake [27]: Not Active
